Screening results: PubChem BioAssay, several laboratories
This is a sample that favours compounds with a hit; in the whole collection about 2.4% have one here.
STAT3 act-1 – STAT3 signaling activation; hit rate 0.91% among 190,000; activation (% of control), % at 5.6 µM; U3A cells, IL-6 STAT3-luciferase reporter, luminescence; 100% = signal with IL-6 EC80 alone; AID 871;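 active means activation above the screen-wide mean of compound activation plus 3 SD, cut at about 130% in these data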;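 further: 0% = background luminescence of wells with medium and substrate only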
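Assay system – human STAT1-deficient U3A cells with stable STAT3-luciferase reporter · Also added – IL-6 (33 ng/mL) · Schedule – compound 1 h, then IL-6 6 h at 37 °C · Technique – reporter luminescence signal · Evaluation – % activation versus median of IL-6-stimulated wells · Benchmarks – IL-6-only wells as 100% reference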
STAT3 blocker – inhibitors of IL-6 induced STAT3 signaling; hit rate 0.89% among 190,000; AID 862; inhibition, % at 5.5 µM; U3A cells, IL-6 STAT3-luciferase reporter, luminescence; host cell line lacks STAT1;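 active means inhibition above the mean inhibition across all screened compounds plus 3 SD, cut at about 44% in these data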;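 further: 0% = DMSO only wells and 100% = 100 µM nifuroxazide control wells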
MT stabilizer – microtubule stabilization, imaging screen; HeLa tubulin immunostaining HCS, 24 h; share of cells brighter than vehicle mean+2SD; hit rate 0.83% among 200,000; % tubulin-high responders, % at 10 µM; AID 2205;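 active means plate Z-score above 3 for both tubulin-high and condensed-nucleus cell shares, with cell loss under 80%, at 10 µM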;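 further: anti alpha tubulin signal scored within the nucleus-defined area of each cell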
bCat nuc transl – modulators of beta-catenin nuclear translocation | HeLa beta-catenin nuclear translocation, immunofluorescence imaging | nuclear translocation activity, % at 5 µM | hit rate 0.3% among 190,000 | AID 1665;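 active means nuclear translocation activity above 50% at 5 µM, with a well cell count of 50 or more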;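 further: per-cell ratio of nuclear to cytoplasmic median beta-catenin stain intensity; plate controls were DMSO negative control for no effect and GSK-3 inhibitor IX positive control for full effect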
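Test system: human HeLa cells, endogenous beta-catenin. Times: 24 h compound exposure, 37°C. Measured by: beta-catenin immunofluorescence imaging with DAPI.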
STAT1 blocker – inhibitors of IFN-gamma induced STAT1 signaling; AID 920; hit rate 0.35% among 200,000; inhibition, % at 5.5 µM; NIH 3T3 STAT1-luciferase reporter, luminescence;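 active means inhibition above a set limit, the mean inhibition across all tested compounds plus 3 SD, cut at about 34% in these data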;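 further: 0% = IFN-gamma with DMSO and 100% = IFN-gamma with 300 µM nifuroxazide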
STAT3 act-2 – STAT3 activation, confirmation assay; hit rate 64% among 1,200; U3A STAT3-luciferase reporter, IL-6 potentiation, luminescence; U3A cells lack STAT1; 100 means same as IL-6 alone; potentiation (% of control), % at 5.7 µM; shares compounds with STAT3 act-1;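 active means percent activation of the STAT3 luciferase reporter above a set limit taken from the earlier primary screen, cut at about 130% in these data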;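 further: 0% = background signal of medium plus substrate and 100% = median of IL-6 with DMSO wells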
NFkB act 2 – NF-kappaB activation in STAT3 activator counter-screen | shares compounds with STAT3 act-1 | human cells, NF-kappaB reporter activation | activation (% of control), % at 5.7 µM | hit rate 11% among 1,200 | AID 1309; in the data active means activation above about 120%;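 further: reporter induced by TNF-alpha stimulation; 100% = median of stimulated DMSO wells and 0% = no signal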
STAT1 act – counter-screen for STAT3 activators: STAT1 activation. shares compounds with STAT3 act-1. NIH 3T3 STAT1-luciferase reporter, IFN-gamma, luminescence. activation (% of control), % at 5.7 µM. hit rate 13% among 1,200. AID 1318;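 active means activation above the solvent-only control well mean plus 3 SD, set per screening run, cut at about 120% in these data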;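 further: 100% = IFN-gamma with DMSO median signal so 100% means no change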
The depositor's hits bear a star.

Nc1[nH]n2c(=O)cc(-c3ccccc3)nc2c1N=Nc1ccc2c(c1)OCO2 was read as STAT3 act-1 103, STAT3 blocker 2, MT stabilizer 1, bCat nuc transl 1 and STAT1 blocker 1.
COc1ccc(NC2c3ccccc3C(=O)N2c2ccccn2)cc1 (stereo unspecified) was read as bCat nuc transl 0.
`Cc1cc(C(=O)CN2C(=O)c3ccccc3C2=O)c(C)n1Cc1cccs1` gave STAT3 act-1 86, STAT3 blocker 19, MT stabilizer 3, bCat nuc transl -4 and STAT1 blocker -66.
CCCCS(=O)(=O)Nc1ccc2cn[nH]c2c1 was read as STAT3 act-1 143*, STAT3 blocker -47, MT stabilizer 4, bCat nuc transl 2, STAT1 blocker -2, STAT3 act-2 139*, NFkB act 2 101 and STAT1 act 99.
For Cn1nc(-c2ccc(Cl)cc2)c2cc(C(=O)N3CCN(C(=O)c4ccco4)CC3)sc21 the results were STAT3 act-1 150*, STAT3 blocker -56, MT stabilizer 3, STAT1 blocker 12, STAT3 act-2 129, NFkB act 2 99 and STAT1 act 89.
For O=C(c1ccc(S(=O)(=O)N2CCCC2)cc1)N1CCC(CN2C(=O)c3cccc4cccc(c34)C2=O)CC1 the results were bCat nuc transl 1.
`COc1ccc([N+](=O)[O-])cc1C1NN=C(c2ccccc2O)S1` (stereo unspecified) gave STAT3 act-1 151*, STAT3 blocker -52, MT stabilizer 3, bCat nuc transl 0, STAT1 blocker 5, STAT3 act-2 142*, NFkB act 2 100 and STAT1 act 103.
`CCOC(=O)c1cnn(-c2ncnc3sc(C)c(C)c23)c1N` gave STAT3 act-1 149*, STAT3 blocker -57, MT stabilizer 3, bCat nuc transl -4, STAT1 blocker 6, STAT3 act-2 143*, NFkB act 2 101 and STAT1 act 104.
`Cc1ccc(S(=O)(=O)N2CCCCC2)cc1NC(=O)CNCc1ccco1` gave bCat nuc transl -2.
`C/C(CC(=O)Nc1ccccn1)=N\NC(=O)c1cnccn1` gave bCat nuc transl 1.
CN1N=C(C(=O)N2CCc3c([nH]c4ccccc34)C2c2ccccc2Cl)CCC1=O (stereo unspecified) was read as STAT3 act-1 156*, STAT3 blocker -59, MT stabilizer 6, bCat nuc transl -3, STAT1 blocker -15, STAT3 act-2 178*, NFkB act 2 121* and STAT1 act 123*.
C=CCSC1=NN2CCS(=O)(=O)N=C2S1 was read as STAT3 act-1 103, STAT3 blocker 1, MT stabilizer 4, bCat nuc transl 3 and STAT1 blocker -1.
Cc1ccc(C)c(SCC(=O)OC/C(O)=C(\C#N)c2nc3ccccc3[nH]2)c1 was read as STAT3 act-1 146*, STAT3 blocker -51, MT stabilizer 2, bCat nuc transl 0, STAT1 blocker 10, STAT3 act-2 150*, NFkB act 2 111 and STAT1 act 91.
Screening CCN(CC)c1ccc(NC(=O)c2ccco2)cc1 returned STAT3 act-1 88, STAT3 blocker 20, MT stabilizer 3, bCat nuc transl 0 and STAT1 blocker -28.
For CCN1C(=C2C(=O)c3ccccc3C2=O)C=Cc2ccccc21 the results were STAT3 act-1 104, STAT3 blocker -4, MT stabilizer 2, bCat nuc transl -4 and STAT1 blocker -10.
CC(=O)Nc1cccc(NC(=O)CSc2ccc(-c3cccnc3)nn2)c1 was read as STAT3 act-1 140*, STAT3 blocker -51, MT stabilizer 2, bCat nuc transl 1, STAT1 blocker -5, STAT3 act-2 115, NFkB act 2 98 and STAT1 act 106.
For CC(=O)Nc1ccc(S(=O)(=O)Nc2nc3ccccc3nc2N2CCc3ccccc3C2)cc1 the results were STAT3 act-1 137*, STAT3 blocker -48, MT stabilizer 2, bCat nuc transl -1, STAT1 blocker -14, STAT3 act-2 140*, NFkB act 2 106 and STAT1 act 119.
O=C(Oc1ccccc1O)c1cccc2ccccc12 was read as STAT3 act-1 141*, STAT3 blocker -42, MT stabilizer 3, bCat nuc transl 1, STAT1 blocker -11, STAT3 act-2 132, NFkB act 2 102 and STAT1 act 103.
For CCOC(=O)CN1C=C(c2ccc3ccccc3n2)C(C[N+](=O)[O-])c2ccccc21 (stereo unspecified) the results were STAT3 act-1 157*, STAT3 blocker -59, MT stabilizer 1, STAT1 blocker 0, STAT3 act-2 136*, NFkB act 2 108 and STAT1 act 104.
`Cc1nc(-c2ccccc2)nc2[nH]c(-c3ccccc3)cc(=O)c12` gave STAT3 act-1 93, STAT3 blocker 15, MT stabilizer 1 and STAT1 blocker -13.
N#C/C(=C(/O)CSc1n[nH]c(N)n1)c1nc2ccccc2[nH]1 was read as bCat nuc transl 0.
COc1cccc(C2=CC(c3cccc(OC)c3OC(F)F)n3nnnc3N2)c1 (stereo unspecified) was read as STAT3 act-1 95, STAT3 blocker 11, MT stabilizer 4, bCat nuc transl 0 and STAT1 blocker 3.
CS(=O)(=O)N(CC(=O)NCc1ccco1)c1cccc([N+](=O)[O-])c1 was read as STAT3 act-1 104, STAT3 blocker 3, MT stabilizer 5, bCat nuc transl 0 and STAT1 blocker -8.
Screening COc1ccc(OC)c2c1sc(=NC(=O)c1ccco1)n2C returned STAT3 act-1 166*, STAT3 blocker -76, MT stabilizer 4, bCat nuc transl -6, STAT1 blocker -6, STAT3 act-2 139*, NFkB act 2 105 and STAT1 act 105.
CC(C)(C)C1(O)CC(C(F)(F)F)=NN1C(=O)Cc1ccc([N+](=O)[O-])cc1 (stereo unspecified) was read as STAT3 act-1 137*, STAT3 blocker -44, MT stabilizer 2, bCat nuc transl 0, STAT1 blocker 8, STAT3 act-2 152*, NFkB act 2 110 and STAT1 act 102.
Cc1nn(-c2ccccc2)c2sc(C(=O)NC3CC3)cc12 was read as STAT3 act-1 88, STAT3 blocker 18, MT stabilizer 4, bCat nuc transl 1 and STAT1 blocker -16.
`COc1ccc(-n2c(C)cc(C(=O)CN3C(=O)NC4(CCCc5sccc54)C3=O)c2C)cc1` (stereo unspecified) gave STAT3 act-1 105, STAT3 blocker -4, MT stabilizer 2, bCat nuc transl -2 and STAT1 blocker -1.
